“And” between values parts separate entries of the source, which are not always exact repeats. Equal entries are not always repeated.
Test system: HEK-293T
Test: Multiplex assay against HEK293T
Type: toxicity, cell-based
Conditions: human, number of replicates 2
Summary of the method: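 Live cells carried four stains from seeding: Hoechst33342, BioTracker Green Microtubule Cytoskeleton Dye, MitoTracker Red and Annexin V Alexa Fluor 680. They were imaged on a CQ1 microscope at 37°C and 5% CO2 after compound addition. Using CellPathfinder machine-learning gating, cells were split into Hoechst high-intensity objects or normal cells, normal cells into healthy, pyknosed or fragmented nuclei, and pyknosed cells into mitotic or apoptotic; tubulin, mitochondrial-mass and membrane-permeability phenotypes are per cents of healthy-nucleus cells.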

[1] = 12 h, 1 µM, compound concentration 1 uM
[2] = 12 h, 10 µM, compound concentration 10 uM
[3] = 24 h, 1 µM, compound concentration 1 uM
[4] = 24 h, 10 µM, compound concentration 10 uM
[5] = 48 h, 1 µM, compound concentration 1 uM
[6] = 48 h, 10 µM, compound concentration 10 uM

CC1=C(C)C(=O)C(C(C)(C)CC(=O)N(CCCCSC[C@H]2O[C@@H](n3cnc4c(N)ncnc43)[C@H](O)[C@@H]2O)Cc2cccc(-c3ccc(Cl)cc3)c2)=C(C)C1=O
Population Apoptotic (%) [1]: 40% and 44% | Population Fragmented Nuclei (%) [1]: 4% | Population Healthy Nuclei (%) [1]: 89% and 86% | Population Hoechst High Intensity Objects (%) [1]: 6% and 7% | Population Membrane Permeable-Phenotype (%) [1]: 4% and 3% | Population Mitochondria Different-Phenotype (%) [1]: 10% and 11% | Population Mitotic Cells (%) [1]: 59% and 55% | Population Normal (%) [1]: 93% and 92% | Population Pyknosed Nuclei (%) [1]: 6% and 8% | Population Tubulin-Different-Phenotype (%) [1]: 71% and 70% | Total Cell Count [1]: 874 and 797 | Population Apoptotic (%) [2]: 52% and 54% | Population Fragmented Nuclei (%) [2]: 2% | Population Healthy Nuclei (%) [2]: 82% and 81% | Population Hoechst High Intensity Objects (%) [2]: 7% | Population Membrane Permeable-Phenotype (%) [2]: 10% and 3% | Population Mitochondria Different-Phenotype (%) [2]: 48% and 51% | Population Mitotic Cells (%) [2]: 47% and 45% | Population Normal (%) [2]: 92% | Population Pyknosed Nuclei (%) [2]: 14% and 15% | Population Tubulin-Different-Phenotype (%) [2]: 88% and 92% | Total Cell Count [2]: 506 and 434 | Population Apoptotic (%) [3]: 21% and 25% | Population Fragmented Nuclei (%) [3]: 8% and 6% | Population Healthy Nuclei (%) [3]: 87% | Population Hoechst High Intensity Objects (%) [3]: 8% | Population Membrane Permeable-Phenotype (%) [3]: 6% and 3% | Population Mitochondria Different-Phenotype (%) [3]: 2% and 5% | Population Mitotic Cells (%) [3]: 78% and 74% | Population Normal (%) [3]: 91% | Population Pyknosed Nuclei (%) [3]: 4% and 6% | Population Tubulin-Different-Phenotype (%) [3]: 50% | Total Cell Count [3]: 1418 and 1263 | Population Apoptotic (%) [4]: 46% and 64% | Population Fragmented Nuclei (%) [4]: 3% | Population Healthy Nuclei (%) [4]: 81% | Population Hoechst High Intensity Objects (%) [4]: 7% and 9% | Population Membrane Permeable-Phenotype (%) [4]: 4% and 3% | Population Mitochondria Different-Phenotype (%) [4]: 62% and 59% | Population Mitotic Cells (%) [4]: 53% and 35% | Population Normal (%) [4]: 92% and 90% | Population Pyknosed Nuclei (%) [4]: 15% and 14% | Population Tubulin-Different-Phenotype (%) [4]: 88% and 93% | Total Cell Count [4]: 524 and 473 | Population Apoptotic (%) [5]: 10% and 13% | Population Fragmented Nuclei (%) [5]: 24% and 15% | Population Healthy Nuclei (%) [5]: 74% and 81% | Population Hoechst High Intensity Objects (%) [5]: 10% and 9% | Population Membrane Permeable-Phenotype (%) [5]: 6% and 5% | Population Mitochondria Different-Phenotype (%) [5]: 0% | Population Mitotic Cells (%) [5]: 89% and 86% | Population Normal (%) [5]: 89% and 90% | Population Pyknosed Nuclei (%) [5]: 1% and 2% | Population Tubulin-Different-Phenotype (%) [5]: 25% and 28% | Total Cell Count [5]: 3744 and 2984 | Population Apoptotic (%) [6]: 55% and 62% | Population Fragmented Nuclei (%) [6]: 4% and 5% | Population Healthy Nuclei (%) [6]: 87% and 88% | Population Hoechst High Intensity Objects (%) [6]: 6% and 10% | Population Membrane Permeable-Phenotype (%) [6]: 8% and 6% | Population Mitochondria Different-Phenotype (%) [6]: 47% | Population Mitotic Cells (%) [6]: 44% and 37% | Population Normal (%) [6]: 93% and 89% | Population Pyknosed Nuclei (%) [6]: 7% and 5% | Population Tubulin-Different-Phenotype (%) [6]: 93% and 92% | Total Cell Count [6]: 622 and 637

COc1cc(Br)c(S(=O)(=O)Nc2ccc(C(F)(F)F)c(O[C@@H]3CCN(C)C3)c2)cc1OC
Population Apoptotic (%) [1]: 35% and 41% | Population Fragmented Nuclei (%) [1]: 4% and 3% | Population Healthy Nuclei (%) [1]: 83% and 84% | Population Hoechst High Intensity Objects (%) [1]: 8% and 6% | Population Membrane Permeable-Phenotype (%) [1]: 3% and 4% | Population Mitochondria Different-Phenotype (%) [1]: 14% and 12% | Population Mitotic Cells (%) [1]: 64% and 58% | Population Normal (%) [1]: 91% and 93% | Population Pyknosed Nuclei (%) [1]: 11% and 12% | Population Tubulin-Different-Phenotype (%) [1]: 48% and 41% | Total Cell Count [1]: 739 and 648 | Population Apoptotic (%) [2]: 60% and 67% | Population Fragmented Nuclei (%) [2]: 5% and 3% | Population Healthy Nuclei (%) [2]: 78% | Population Hoechst High Intensity Objects (%) [2]: 11% and 8% | Population Membrane Permeable-Phenotype (%) [2]: 3% and 5% | Population Mitochondria Different-Phenotype (%) [2]: 31% and 22% | Population Mitotic Cells (%) [2]: 39% and 32% | Population Normal (%) [2]: 88% and 91% | Population Pyknosed Nuclei (%) [2]: 16% and 17% | Population Tubulin-Different-Phenotype (%) [2]: 76% and 59% | Total Cell Count [2]: 481 and 500 | Population Apoptotic (%) [3]: 38% and 42% | Population Fragmented Nuclei (%) [3]: 4% and 5% | Population Healthy Nuclei (%) [3]: 86% | Population Hoechst High Intensity Objects (%) [3]: 7% and 8% | Population Membrane Permeable-Phenotype (%) [3]: 2% and 3% | Population Mitochondria Different-Phenotype (%) [3]: 2% and 3% | Population Mitotic Cells (%) [3]: 61% and 57% | Population Normal (%) [3]: 92% and 91% | Population Pyknosed Nuclei (%) [3]: 8% | Population Tubulin-Different-Phenotype (%) [3]: 26% and 23% | Total Cell Count [3]: 1282 and 991 | Population Apoptotic (%) [4]: 59% and 43% | Population Fragmented Nuclei (%) [4]: 9% and 6% | Population Healthy Nuclei (%) [4]: 78% and 83% | Population Hoechst High Intensity Objects (%) [4]: 9% and 8% | Population Membrane Permeable-Phenotype (%) [4]: 1% and 4% | Population Mitochondria Different-Phenotype (%) [4]: 10% and 6% | Population Mitotic Cells (%) [4]: 40% and 56% | Population Normal (%) [4]: 90% and 91% | Population Pyknosed Nuclei (%) [4]: 12% and 9% | Population Tubulin-Different-Phenotype (%) [4]: 51% and 30% | Total Cell Count [4]: 764 and 718 | Population Apoptotic (%) [5]: 14% and 8% | Population Fragmented Nuclei (%) [5]: 15% and 9% | Population Healthy Nuclei (%) [5]: 82% and 87% | Population Hoechst High Intensity Objects (%) [5]: 9% | Population Membrane Permeable-Phenotype (%) [5]: 4% and 3% | Population Mitochondria Different-Phenotype (%) [5]: 0% | Population Mitotic Cells (%) [5]: 85% and 91% | Population Normal (%) [5]: 90% | Population Pyknosed Nuclei (%) [5]: 2% | Population Tubulin-Different-Phenotype (%) [5]: 13% and 11% | Total Cell Count [5]: 3360 and 2392 | Population Apoptotic (%) [6]: 25% and 20% | Population Fragmented Nuclei (%) [6]: 13% | Population Healthy Nuclei (%) [6]: 82% and 84% | Population Hoechst High Intensity Objects (%) [6]: 9% | Population Membrane Permeable-Phenotype (%) [6]: 5% and 6% | Population Mitochondria Different-Phenotype (%) [6]: 0% | Population Mitotic Cells (%) [6]: 75% and 80% | Population Normal (%) [6]: 90% | Population Pyknosed Nuclei (%) [6]: 4% and 2% | Population Tubulin-Different-Phenotype (%) [6]: 24% and 13% | Total Cell Count [6]: 1611 and 1583
